Measured values as given in ChEMBL document CHEMBL2407062, “Synthesis and anticancer activities of 5,6,7-trimethoxy-N-phenyl(ethyl)-4-aminoquinazoline derivatives” (Eur J Med Chem, 2013).
Calls of active or inactive are those of the source. No cut-off for these calls is given here.

How the values were obtained:
Bcap37 [1] = assay: Growth inhibition of human Bcap37 cells at 10 uM after 72 hrs by MTT assay relative to control; assay type: functional; details: for inhibition of growth at 10 µM: Homo sapiens, Bcap37, 72 h, read-out: GI
In short: (§1)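 Cells in RPMI 1640 with 10% heat-inactivated FBS, 37 °C, 5% CO2. Seeded at 2 × 10³ cells per well. Compounds dissolved in DMSO, diluted in medium, tested at 1–100 μM for 72 h; 0.1% DMSO control. MTT read-out, absorbance at 595 nm. Mean ± SD of triplicate experiments. IC50 taken from the dose–response curve.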

PC-3 [2] = assay: Growth inhibition of human PC3 cells at 10 uM after 72 hrs by MTT assay relative to control; assay type: functional; details: for inhibition of growth at 10 µM: Homo sapiens, PC-3, 72 h, read-out: GI; in short: as §1
PC-3 [3] = assay: Growth inhibition of human PC3 cells at 1 uM after 72 hrs by MTT assay relative to control; assay type: functional; details: for inhibition of growth at 1 µM: Homo sapiens, PC-3, 72 h, read-out: GI; in short: as §1
Bcap37 [4] = assay: Growth inhibition of human Bcap37 cells at 1 uM after 72 hrs by MTT assay relative to control; assay type: functional; details: for inhibition of growth at 1 µM: Homo sapiens, Bcap37, 72 h, read-out: GI; in short: as §1
[5] = molecular target: T1, Mitogen-activated protein kinase; ERK1/ERK2 (Homo sapiens) (UniProt P27361+P28482); assay: Inhibition of EGF-induced ERK1/2 phosphorylation in human PC3 cells at 10 uM incubated for 60 mins prior to EGF-treatment measured after 10 mins by Western blotting analysis; assay type: cell-based; details: PC-3
T1 sequence (P27361 whole entry, looked up): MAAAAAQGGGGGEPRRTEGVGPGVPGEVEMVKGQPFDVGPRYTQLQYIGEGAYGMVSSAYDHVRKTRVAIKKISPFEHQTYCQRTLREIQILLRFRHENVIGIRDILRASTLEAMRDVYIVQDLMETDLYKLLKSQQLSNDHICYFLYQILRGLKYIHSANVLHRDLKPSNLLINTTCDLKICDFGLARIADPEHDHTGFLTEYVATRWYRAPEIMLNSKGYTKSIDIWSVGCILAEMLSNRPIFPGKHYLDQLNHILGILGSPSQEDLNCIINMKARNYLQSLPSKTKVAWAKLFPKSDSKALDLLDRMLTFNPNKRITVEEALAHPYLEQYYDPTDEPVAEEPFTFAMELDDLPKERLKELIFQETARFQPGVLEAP
T1 sequence (P28482 whole entry, looked up): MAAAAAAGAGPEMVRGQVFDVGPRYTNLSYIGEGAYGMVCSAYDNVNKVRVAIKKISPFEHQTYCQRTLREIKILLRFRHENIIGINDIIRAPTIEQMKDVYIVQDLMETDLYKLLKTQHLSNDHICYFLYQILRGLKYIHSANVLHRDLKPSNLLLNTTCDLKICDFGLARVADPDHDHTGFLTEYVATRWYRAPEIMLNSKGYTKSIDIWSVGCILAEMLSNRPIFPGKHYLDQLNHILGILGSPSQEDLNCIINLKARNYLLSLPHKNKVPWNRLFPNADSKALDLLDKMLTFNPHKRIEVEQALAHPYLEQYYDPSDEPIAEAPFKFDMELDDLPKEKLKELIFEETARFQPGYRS
In short: (§2)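 PC3 cells grown 36–48 h in RPMI 1640 with 10% FBS at 37 °C, then serum-starved 24 h. Treated with compound for 60 min, then EGF 10 ng/mL for 10 min; quenched on ice. Cells washed with cold PBS and lysed in NP-40/SDS buffer with Na3VO4 and NaF. Run on 10% SDS-PAGE, PVDF blot probed for pERK1/2 with actin as loading control, ECL detection.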

Bcap37 [6] = assay: Growth inhibition of human Bcap37 cells after 72 hrs by MTT assay; assay type: functional, cell-based; details: Bcap37, 72 h; in short: as §1
BGC-823 [7] = assay: Growth inhibition of human BGC823 cells after 72 hrs by MTT assay; assay type: functional, cell-based; details: BGC-823, 72 h; in short: as §1
PC-3 [8] = assay: Growth inhibition of human PC3 cells after 72 hrs by MTT assay; assay type: functional, cell-based; details: PC-3, 72 h; in short: as §1
BGC-823 [9] = assay: Growth inhibition of human BGC823 cells at 10 uM after 72 hrs by MTT assay relative to control; assay type: functional; details: BGC-823, 72 h, read-out: GI; in short: as §1
BGC-823 [10] = assay: Growth inhibition of human BGC823 cells at 1 uM after 72 hrs by MTT assay relative to control; assay type: functional; details: BGC-823, 72 h, read-out: GI; in short: as §1
[11] = molecular target: T1, Mitogen-activated protein kinase; ERK1/ERK2 (Homo sapiens); assay: Inhibition of EGF-induced ERK1/2 phosphorylation in human PC3 cells at 1.28 uM incubated for 60 mins prior to EGF-treatment measured after 10 mins by Western blotting analysis; assay type: cell-based; details: PC-3; in short: as §2
[12] = molecular target: T1, Mitogen-activated protein kinase; ERK1/ERK2 (Homo sapiens); assay: Inhibition of EGF-induced ERK1/2 phosphorylation in human PC3 cells at 5.12 uM incubated for 60 mins prior to EGF-treatment measured after 10 mins by Western blotting analysis; assay type: cell-based; details: PC-3; in short: as §2

Row | Compound | inhibition of growth at 10 µM (Bcap37 [1]) | inhibition of growth at 10 µM (PC-3 [2]) | inhibition of growth at 1 µM (PC-3 [3]) | inhibition of growth at 1 µM (Bcap37 [4]) | inhibition [5] | inhibition of growth at 10 µM (BGC-823 [9]) | inhibition of growth at 1 µM (BGC-823 [10]) | further results
1 | COc1cc2ncnc(Nc3ccc(Br)cc3Cl)c2c(OC)c1OC | 18.6% | 49.7% | -8.4% | 8.7% | – | – | – | –
2 | COc1cc2ncnc(Nc3ccc(O)cc3)c2c(OC)c1OC | 3.3% | 24.6% | 9.3% | -7.5% | Active | – | – | –
3 | COc1cc2ncnc(Nc3cccc(Br)c3)c2cc1OC | 43.4% | 62.8% | 21.5% | 19.8% | – | 32.6% | 9.3% | IC50 (Bcap37 [6]): 15.7 µM; IC50 (BGC-823 [7]): 14.4 µM; IC50 (PC-3 [8]): 8.3 µM
4 | COc1cc2ncnc(Nc3cccc(F)c3)c2c(OC)c1OC [listing 1 of 2 here] | – | 21.5% | – | – | – | – | – | growth inhibition (GI) (PC-3 [3]): 14.7%
5 | COc1cc(Nc2ncnc3cc(OC)c(OC)c(OC)c23)c(C(=O)O)cc1OC | 53.7% | 40.4% | 12.5% | 40.9% | – | 34.3% | 13.2% | –
6 | COc1cc2ncnc(Nc3cc(I)ccc3C(=O)O)c2c(OC)c1OC | 20.7% | 22.6% | 14.1% | 19.4% | – | 51.9% | 42.2% | –
7 | COc1cc2ncnc(Nc3cccc(Cl)c3)c2c(OC)c1OC [listing 1 of 2 here] | – | – | – | – | – | – | – | growth inhibition (GI) (Bcap37 [1]): 28.8%; growth inhibition (GI) (PC-3 [2]): 11.9%; growth inhibition (GI) (PC-3 [3]): -4.5%; growth inhibition (GI) (Bcap37 [4]): 14.1%
8 | COc1cc2ncnc(Nc3cc(C(F)(F)F)ccc3F)c2c(OC)c1OC | 27.6% | 29.2% | 7.6% | 14.4% | Active | – | – | –
9 | COc1cc2ncnc(Nc3c(F)cc(F)cc3Br)c2c(OC)c1OC | 2.2% | 43% | 8.1% | 4.3% | – | 68.4% | 38.5% | –
10 | COc1cc2ncnc(Nc3ccc(C(F)(F)F)cc3)c2c(OC)c1OC | 32.3% | 29% | 7.4% | 8.6% | Active | 17.4% | 2.4% | inhibition [11]: Active
11 | COc1cc2ncnc(Nc3cccc(Cl)c3)c2c(OC)c1OC [listing 2 of 2 here] | – | – | – | – | Active | – | – | –
12 | COc1cc2ncnc(Nc3cccc(C(F)(F)F)c3F)c2c(OC)c1OC | 69.3% | 42.7% | 9.2% | 11.3% | – | 41.9% | 3.9% | –
13 | COc1cc2ncnc(Nc3c(C)cc(C)cc3Br)c2c(OC)c1OC | – | 19.8% | 9.7% | – | – | 11.4% | 0.6% | –
14 | COc1cc2ncnc(Nc3ccccc3[N+](=O)[O-])c2c(OC)c1OC | 15.4% | 25.5% | 11.3% | -8.3% | – | – | – | –
15 | COc1cc2ncnc(Nc3cccc(F)c3)c2c(OC)c1OC.Cl | 13.5% | – | 14.9% | 7% | – | – | – | growth inhibition (GI) (PC-3 [2]): 38.9%
16 | COc1cc2ncnc(Nc3ccc(Cl)cc3)c2c(OC)c1OC | 26.4% | 31.3% | 6.3% | 22.2% | – | 43% | 15.5% | –
17 | COc1cc2ncnc(Nc3cccc([N+](=O)[O-])c3)c2c(OC)c1OC | 50% | 26.4% | 14.5% | 31.6% | – | 16.3% | 9% | –
18 | COc1cc2ncnc(Nc3cccc(F)c3)c2c(OC)c1OC [listing 2 of 2 here] | – | – | – | – | Active | – | – | inhibition [12]: Active
19 | COc1cc2ncnc(Nc3ccc([N+](=O)[O-])cc3)c2c(OC)c1OC | -16.3% | 24.9% | 7.9% | -12% | – | – | – | –
20 | COc1cc2ncnc(Nc3ccc(F)cc3)c2c(OC)c1OC | 10.8% | 9.1% | 3.1% | 7.8% | Active | – | – | inhibition [12]: Active
21 | COc1cc2ncnc(Nc3cc(F)ccc3Br)c2c(OC)c1OC | 18.9% | 34.7% | 12.8% | 10.5% | – | 60.7% | 12.4% | –
22 | COc1cc2ncnc(Nc3ccc(Br)cc3)c2c(OC)c1OC | 26.1% | 22.2% | 1% | 10.4% | Active | 32.6% | 13.8% | –
23 | COc1cc2ncnc(Nc3cccc(Cl)c3)c2c(OC)c1OC.Cl | 17.5% | – | – | 11% | – | 23.9% | 5.9% | growth inhibition (GI) (PC-3 [2]): 28.8%; growth inhibition (GI) (PC-3 [3]): 16.9%
24 | COc1cc2ncnc(Nc3cccc(C(F)(F)F)c3)c2c(OC)c1OC | 23.5% | 46.6% | 14.9% | 21% | Active | 24.3% | 1% | inhibition [11]: Active
25 | COc1cc2ncnc(Nc3ccccc3F)c2c(OC)c1OC | – | 24% | 0.9% | – | Active | – | – | –
26 | COc1cc2ncnc(Nc3cc(C(F)(F)F)ccc3Br)c2c(OC)c1OC | – | 25.3% | -3.9% | – | – | 23.2% | 2.1% | –
27 | COc1cc2ncnc(NCCc3cccc(F)c3)c2c(OC)c1OC | 45.8% | 61.7% | 35.6% | 2.1% | – | 58.9% | 40.8% | –
28 | COc1cc2ncnc(Nc3ccc(C)cc3)c2c(OC)c1OC | 11.1% | 45.6% | 23.8% | 7.3% | Active | 19.3% | 1.2% | inhibition [12]: Active
